Measurements reported in ChEMBL document CHEMBL1132472, “Synthesis and pharmacological evaluation of some 8-cyanopyrido[3', 2':4,5]thieno[3,2-d]triazine derivatives as inhibitors of nitric oxide and eicosanoid biosynthesis” (J Med Chem, 1999).

Tests used:
Mus musculus [1] = species on record: Mus musculus; experiment: (§1) Ability to inhibit the generation of NO by stimulated murine peritoneal macrophages; type: functional; parameters: concentration or dose not given beside the values
Summary of the method: (§2)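 Thioglycolate-elicited mouse peritoneal macrophages (lavage 4 days after ip 10% thioglycolate), adhered 2 h at 37 °C in arginine (1 mM)-containing buffered medium with 10% FBS. Cells stimulated with E. coli LPS 10 µg/mL for 24 h at 37 °C with test compound or vehicle. Supernatant nitrite measured fluorimetrically. IC50 from ≥4 concentrations (n = 6). Mean ± SEM.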

Mus musculus [2] = species on record: Mus musculus; experiment: (§3) Ability to inhibit the accumulation of PGE-2 in stimulated murine peritoneal macrophages; type: functional; parameters: concentration or dose not given beside the values
Summary of the method: (§4)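 Mouse peritoneal macrophages were elicited by ip thioglycolate (10%) and collected by lavage 4 days later. Adherent cells were stimulated with E. coli LPS (10 µg/mL) at 37 °C for 24 h with compound or vehicle. Supernatant PGE₂ was measured by radioimmunoassay. IC50 was calculated from at least four significant concentrations (n = 6).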

[3] = target: T1, Nitric oxide synthase, inducible (Mus musculus) (UniProt P29477); experiment: In vitro activity at a concentration of 10 uM against Inducible nitric oxide synthase (iNOS)
T1 sequence (whole entry): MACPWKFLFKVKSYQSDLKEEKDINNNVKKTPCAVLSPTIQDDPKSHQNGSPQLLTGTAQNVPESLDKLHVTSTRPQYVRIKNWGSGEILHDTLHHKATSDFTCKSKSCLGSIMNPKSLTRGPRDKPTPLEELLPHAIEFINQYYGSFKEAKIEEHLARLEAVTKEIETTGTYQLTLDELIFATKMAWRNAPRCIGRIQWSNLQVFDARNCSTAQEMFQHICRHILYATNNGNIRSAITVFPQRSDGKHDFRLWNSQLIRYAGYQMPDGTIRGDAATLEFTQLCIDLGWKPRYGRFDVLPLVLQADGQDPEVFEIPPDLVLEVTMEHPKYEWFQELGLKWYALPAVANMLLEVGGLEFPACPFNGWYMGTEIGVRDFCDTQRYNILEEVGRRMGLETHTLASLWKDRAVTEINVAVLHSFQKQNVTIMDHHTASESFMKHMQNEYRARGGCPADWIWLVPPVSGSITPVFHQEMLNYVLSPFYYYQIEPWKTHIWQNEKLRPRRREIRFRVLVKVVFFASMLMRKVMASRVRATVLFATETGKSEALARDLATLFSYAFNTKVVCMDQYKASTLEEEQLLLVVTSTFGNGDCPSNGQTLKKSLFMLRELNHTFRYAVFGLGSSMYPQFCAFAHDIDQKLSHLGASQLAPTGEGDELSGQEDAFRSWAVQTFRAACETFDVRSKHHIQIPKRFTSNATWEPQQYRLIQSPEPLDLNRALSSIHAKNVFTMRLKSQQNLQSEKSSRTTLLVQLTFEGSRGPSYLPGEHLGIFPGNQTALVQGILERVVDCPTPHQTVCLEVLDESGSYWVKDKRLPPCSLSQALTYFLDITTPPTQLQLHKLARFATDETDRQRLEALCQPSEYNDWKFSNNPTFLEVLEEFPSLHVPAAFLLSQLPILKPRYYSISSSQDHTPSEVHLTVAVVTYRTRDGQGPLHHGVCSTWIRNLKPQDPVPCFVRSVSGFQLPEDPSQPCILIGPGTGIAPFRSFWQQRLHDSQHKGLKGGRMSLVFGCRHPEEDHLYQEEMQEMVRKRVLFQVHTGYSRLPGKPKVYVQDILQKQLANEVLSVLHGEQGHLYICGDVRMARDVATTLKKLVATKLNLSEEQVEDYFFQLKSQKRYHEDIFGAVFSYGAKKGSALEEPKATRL

[4] = target: T2, Prostaglandin G/H synthase 2 (Mus musculus) (UniProt Q05769); experiment: In vitro activity at a concentration of 10 uM against Prostaglandin G/H synthase 2
T2 sequence (whole entry): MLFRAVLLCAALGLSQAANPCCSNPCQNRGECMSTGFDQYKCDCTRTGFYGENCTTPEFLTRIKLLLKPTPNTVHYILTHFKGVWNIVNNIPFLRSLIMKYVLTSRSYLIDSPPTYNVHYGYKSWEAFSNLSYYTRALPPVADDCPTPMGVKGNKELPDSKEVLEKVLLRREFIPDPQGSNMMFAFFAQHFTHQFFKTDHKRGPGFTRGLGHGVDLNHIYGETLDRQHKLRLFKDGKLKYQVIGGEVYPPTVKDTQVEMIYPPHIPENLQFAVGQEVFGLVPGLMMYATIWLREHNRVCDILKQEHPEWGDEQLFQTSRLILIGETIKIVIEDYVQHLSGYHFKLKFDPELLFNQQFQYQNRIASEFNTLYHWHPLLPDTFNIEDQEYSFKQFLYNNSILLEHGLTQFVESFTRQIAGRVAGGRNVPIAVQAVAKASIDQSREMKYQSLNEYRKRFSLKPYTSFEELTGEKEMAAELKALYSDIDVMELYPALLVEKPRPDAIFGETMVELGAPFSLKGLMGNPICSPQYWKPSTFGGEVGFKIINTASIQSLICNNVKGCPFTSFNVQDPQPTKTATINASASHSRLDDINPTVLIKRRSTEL

[5] = target: Prostaglandin G/H synthase 1 (Homo sapiens) (UniProt P23219); experiment: In vitro activity at a concentration of 10 uM against Prostaglandin G/H synthase 1
Summary of the method: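 Microsomes were prepared by 2000g spin for 5 min, then 100000g for 100 min, both at 4 °C. Microsomes (20 µg protein/tube) were incubated with arachidonic acid plus compound at 10 µM or vehicle. TXB₂ formed was measured by radioimmunoassay.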

Mus musculus [6] = species on record: Mus musculus; experiment: Compound was evaluated to inhibit PGE-2 accumulation in simulated macrophages; type: functional
Summary of the method: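 Adherent thioglycolate-elicited mouse peritoneal macrophages were stimulated with E. coli LPS (10 µg/mL) for 24 h at 37 °C in the presence of compound at 10 µM or vehicle. Supernatant PGE₂ was measured by radioimmunoassay and expressed as % inhibition, mean ± SEM, n = 6-9.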

Mus musculus [7] = species on record: Mus musculus; experiment: Compound was evaluated to inhibit Nitrite accumulation in simulated macrophages; type: functional
Mus musculus [8] = species on record: Mus musculus; experiment: as §3; type: functional; summary of the method: as §4
Mus musculus [9] = species on record: Mus musculus; experiment: as §1; type: functional, organism-based; summary of the method: as §2

Sequence of Prostaglandin G/H synthase 1 (Homo sapiens) (P23219 whole entry): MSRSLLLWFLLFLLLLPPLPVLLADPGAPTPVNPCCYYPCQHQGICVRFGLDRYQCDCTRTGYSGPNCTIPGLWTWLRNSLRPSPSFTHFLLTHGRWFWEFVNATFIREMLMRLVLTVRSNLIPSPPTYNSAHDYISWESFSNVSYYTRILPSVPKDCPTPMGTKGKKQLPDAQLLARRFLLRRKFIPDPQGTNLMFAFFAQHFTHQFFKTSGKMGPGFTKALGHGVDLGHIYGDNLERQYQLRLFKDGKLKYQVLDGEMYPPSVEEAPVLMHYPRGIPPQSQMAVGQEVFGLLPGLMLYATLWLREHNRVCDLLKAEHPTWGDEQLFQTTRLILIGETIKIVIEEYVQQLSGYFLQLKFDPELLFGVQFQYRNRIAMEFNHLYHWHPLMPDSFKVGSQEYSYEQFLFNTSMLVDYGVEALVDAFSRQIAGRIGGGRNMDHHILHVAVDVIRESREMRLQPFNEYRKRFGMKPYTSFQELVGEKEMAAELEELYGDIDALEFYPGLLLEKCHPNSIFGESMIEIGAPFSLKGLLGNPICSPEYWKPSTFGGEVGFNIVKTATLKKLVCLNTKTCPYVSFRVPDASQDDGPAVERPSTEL

Row | Structure (SMILES) | Inhibition (Mus musculus [1]) | Inhibition (Mus musculus [2]) | Activity (pM of citrulline min-1 (mg of protein)-1) [3] | Activity ((ng of PGE2) (mg of protein)-1) [4] | Activity ((ng of TXB2) (mg of protein)-1) [5] | IC50 (Mus musculus [6]) | IC50 (Mus musculus [7]) | IC50 (Mus musculus [8]) | IC50 (Mus musculus [9])
1 | N#Cc1cc2c(nc1N)sc1c(Cl)nnnc12 | 13.9% | 1% | – | – | – | – | – | – | –
2 | CC(=O)c1ccc(N2CCN(c3nnnc4c3sc3nc(N5CCN(Cc6ccccc6)CC5)c(C#N)cc34)CC2)cc1 | 51.6% | 50.1% | 13.5 | 15.8 | 134 | – | – | – | –
3 | N#Cc1cc2c(nc1NCc1ccccc1)sc1c(Br)nnnc12 | 12.2% | 0.4% | – | – | – | – | – | – | –
4 | CC1CCN(c2nnnc3c2sc2nc(N4CCOCC4)c(C#N)cc23)CC1 | 88.7% | 89.6% | 13.1 | 13 | 130 | 600 nM | 3400 nM | – | –
5 | CC(=O)c1ccc(N2CCN(c3nc4sc5c(Cl)nnnc5c4cc3C#N)CC2)cc1 | 44.7% | 94.5% | 14.1 | – | 104 | – | – | 900 nM | 11200 nM
6 | CC(=O)c1ccc(N2CCN(c3nnnc4c3sc3nc(N5CCOCC5)c(C#N)cc34)CC2)cc1 | 45.6% | 34.6% | 14.2 | 16.6 | 142 | – | – | – | –
7 | CC1CCN(c2nc3sc4c(Cl)nnnc4c3cc2C#N)CC1 | 6.1% | 49% | – | – | 130 | – | – | – | –
8 | N=C(N)NN [PIMAGEDINE] | – | – | 5.4 | – | – | – | – | – | 25100 nM
9 | CN1CCN(c2nnnc3c2sc2nc(NCc4ccccc4)c(C#N)cc23)CC1 | 14.1% | 56.4% | – | – | – | – | – | – | –
10 | CC(=O)c1ccc(N2CCN(c3nnnc4c3sc3nc(N5CCC(C)CC5)c(C#N)cc34)CC2)cc1 | 42.6% | 45.6% | 12.5 | 14.3 | 127 | – | – | – | –
11 | CN1CCN(c2nnnc3c2sc2nc(N4CCN(Cc5ccccc5)CC4)c(C#N)cc23)CC1 | 50.6% | 55.1% | 13.1 | 14.6 | 123 | – | – | – | –
12 | N#Cc1cc2c(nc1N1CCOCC1)sc1c(N3CCNCC3)nnnc12 | 43.3% | 31.3% | 15.1 | 16.5 | 149 | – | – | – | –
13 | COc1ccc2c(c1)c(CC(=O)O)c(C)n2C(=O)c1ccc(Cl)cc1 | – | – | – | – | 63.8 | – | – | – | –
14 | C[C@@H]1C[C@H]2[C@@H]3CCC4=CC(=O)C=C[C@]4(C)[C@@]3(F)[C@@H](O)C[C@]2(C)[C@@]1(O)C(=O)CO [DEXAMETHASONE] | – | – | – | – | – | – | – | 1 nM | 35.8 nM
15 | N#Cc1cc2c(nc1N1CCOCC1)sc1c(Cl)nnnc12 | 51.8% | 59.5% | 14 | – | 112 | – | – | – | –
16 | N#Cc1cc2c(nc1N1CCC(Cc3ccccc3)CC1)sc1c(Cl)nnnc12 | 48.8% | 57.9% | 13.1 | – | 128 | – | – | – | –
17 | CS(=O)(=O)Nc1ccc([N+](=O)[O-])cc1OC1CCCCC1 [NS-398] | – | – | – | – | – | – | – | 3.1 nM | –
18 | N#Cc1cc2c(nc1N1CCOCC1)sc1c(N3CCSCC3)nnnc12 | 31.4% | 36.1% | – | – | – | – | – | – | –
19 | CC1CCN(c2nc3sc4c(N5CCC(C)CC5)nnnc4c3cc2C#N)CC1 | 37.8% | 52.1% | 12.4 | 13.9 | 124 | – | – | – | –
20 | N#Cc1cc2c(nc1NCc1ccccc1)sc1c(N3CCOCC3)nnnc12 | 41.1% | 28.5% | – | – | – | – | – | – | –
